Data published in ChEMBL document CHEMBL1177802, “Novel semicarbazones based 2,5-disubstituted-1,3,4-oxadiazoles: one more step towards establishing four binding site pharmacophoric model hypothesis for anticonvulsant activity” (Bioorg Med Chem Lett, 2010).
Activity calls are given as the source filed them.

Key:
Mus musculus [1] = assay: Neurotoxicity in ip dosed Swiss albino mouse assessed as minimum dose required to cause toxicity after 4 hrs; assay type: organism-based; conditions: in vivo
Procedure, shortened: (§1)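 Acute neurotoxicity by rotorod test in mice given 30, 100 and 300 mg/kg ip, assessed 0.5 and 4.0 h after dosing. Reported as the minimal dose producing the effect in half or more of the animals. Absence of activity is judged at the 300 mg/kg maximum.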

Mus musculus [2] = assay: Neurotoxicity in Swiss albino mouse at 300 mg/kg, ip after 0.5 hrs; assay type: toxicity, organism-based; design: dose 300 mg/kg, route intraperitoneal; conditions: in vivo; procedure, shortened: as §1
Rattus norvegicus [3] = assay: Anticonvulsant activity against subcutaneous strychnine-induced seizures in Wistar rat at 300 mg/kg, ip after 4 hrs; assay type: functional, organism-based; design: dose 300 mg/kg
Procedure, shortened: (§2)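 Rats; subcutaneous strychnine-induced seizure model with compounds given intraperitoneally at 30, 100 and 300 mg/kg. Activity is checked at 0.5 h and 4.0 h and recorded as the minimal dose active in at least half of the animals. Absence of activity is judged at the 300 mg/kg maximum.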

Rattus norvegicus [4] = assay: Anticonvulsant activity against subcutaneous strychnine-induced seizures in Wistar rat at 300 mg/kg, ip after 0.5 hrs; assay type: functional, organism-based; design: dose 300 mg/kg; procedure, shortened: as §2
Mus musculus [5] = assay: Anticonvulsant activity against subcutaneous pentylenetetrazole-induced seizures in Swiss albino mouse at 300 mg/kg, ip after 4 hrs; assay type: functional, organism-based; design: dose 300 mg/kg
Procedure, shortened: (§3)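 Mice; subcutaneous pentylenetetrazole seizure screen after ip dosing at 30, 100 and 300 mg/kg, read 0.5 and 4.0 h post-dose. Scored as the lowest dose protecting at least half of the animals. Absence of activity is judged at the 300 mg/kg maximum.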

Mus musculus [6] = assay: Anticonvulsant activity against subcutaneous pentylenetetrazole-induced seizures in Swiss albino mouse at 300 mg/kg, ip after 0.5 hrs; assay type: functional, organism-based; design: dose 300 mg/kg; procedure, shortened: as §3
Mus musculus [7] = assay: Anticonvulsant activity against maximal electroshock-induced seizures in ip dosed Swiss albino mouse assessed as minimum effective dose after 4 hrs; assay type: functional; conditions: read-out: MED
Procedure, shortened: (§4)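 Mice; compounds given ip at 30, 100 and 300 mg/kg and tested in the maximal electroshock seizure model at 0.5 and 4.0 h after dosing. Read-out is the minimal dose giving protection in half or more of the animals. Absence of activity is judged at the 300 mg/kg maximum.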

Mus musculus [8] = assay: Anticonvulsant activity against maximal electroshock-induced seizures in ip dosed Swiss albino mouse assessed as minimum effective dose after 0.5 hrs; assay type: functional; conditions: read-out: MED; procedure, shortened: as §4
Rattus norvegicus [9] = assay: Anticonvulsant activity against subcutaneous strychnine-induced seizures in ip dosed Wistar rat assessed as minimum effective dose after 4 hrs; assay type: functional; conditions: read-out: MED; procedure, shortened: as §2
Mus musculus [10] = assay: Anticonvulsant activity against subcutaneous pentylenetetrazole-induced seizures in ip dosed Swiss albino mouse assessed as minimum effective dose after 4 hrs; assay type: functional; conditions: read-out: MED; procedure, shortened: as §3
Mus musculus [11] = assay: Anticonvulsant activity against maximal electroshock-induced seizures in Swiss albino mouse at 300 mg/kg, ip after 0.5 hrs; assay type: functional, organism-based; design: dose 300 mg/kg; procedure, shortened: as §4
Mus musculus [12] = assay: Neurotoxicity in Swiss albino mouse at 300 mg/kg, ip after 4 hrs; assay type: toxicity, organism-based; design: dose 300 mg/kg, route intraperitoneal; conditions: in vivo; procedure, shortened: as §1
Mus musculus [13] = assay: Neurotoxicity in ip dosed Swiss albino mouse assessed as minimum dose required to cause toxicity after 0.5 hrs; assay type: organism-based; conditions: in vivo; procedure, shortened: as §1
Mus musculus [14] = assay: Anticonvulsant activity against maximal electroshock-induced seizures in Swiss albino mouse at 300 mg/kg, ip after 4 hrs; assay type: functional, organism-based; design: dose 300 mg/kg; procedure, shortened: as §4
Rattus norvegicus [15] = assay: Anticonvulsant activity against subcutaneous strychnine-induced seizures in ip dosed Wistar rat assessed as minimum effective dose after 0.5 hrs; assay type: functional; conditions: read-out: MED
Procedure, shortened: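 Rats given 30, 100 or 300 mg/kg ip and challenged with subcutaneous strychnine. Protection was read at 0.5 and 4.0 h after dosing. The value is the minimal dose that gave activity in half or more of the animals; no activity at 300 mg/kg was the highest-dose cut-off.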

Mus musculus [16] = assay: Anticonvulsant activity against subcutaneous pentylenetetrazole-induced seizures in ip dosed Swiss albino mouse assessed as minimum effective dose after 0.5 hrs; assay type: functional; conditions: read-out: MED; procedure, shortened: as §3
Rattus norvegicus [17] = assay: Anticonvulsant activity against maximal electroshock-induced seizures in Wistar rat at 30 mg/kg, po after 0.25 hrs; assay type: functional, organism-based; design: dose 30 mg/kg
Procedure, shortened: (§5)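 Rats dosed orally at 30 mg/kg; maximal electroshock protection scored at 0.25, 0.5, 1, 2 and 4 h. Result is given as the number of protected rats out of four.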

Rattus norvegicus [18] = assay: Anticonvulsant activity against maximal electroshock-induced seizures in Wistar rat at 30 mg/kg, po after 0.5 hrs; assay type: functional, organism-based; design: dose 30 mg/kg; procedure, shortened: as §5
Rattus norvegicus [19] = assay: Anticonvulsant activity against maximal electroshock-induced seizures in Wistar rat at 30 mg/kg, po after 1 hr; assay type: functional, organism-based; design: dose 30 mg/kg; procedure, shortened: as §5
Rattus norvegicus [20] = assay: Neurotoxicity in Wistar rat at 30 mg/kg, po after 0.25 hrs; assay type: toxicity, organism-based; design: dose 30 mg/kg, route oral; conditions: in vivo
Procedure, shortened: (§6)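 Oral dosing in rats at 30 mg/kg, neurotoxicity (rotorod) scored at 0.25, 0.5, 1, 2 and 4 h post-administration. Counts are out of four rats per time point.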

Rattus norvegicus [21] = assay: Neurotoxicity in Wistar rat at 30 mg/kg, po after 0.5 hrs; assay type: toxicity, organism-based; design: dose 30 mg/kg, route oral; conditions: in vivo; procedure, shortened: as §6
Rattus norvegicus [22] = assay: Neurotoxicity in Wistar rat at 30 mg/kg, po after 1 hr; assay type: toxicity, organism-based; design: dose 30 mg/kg, route oral; conditions: in vivo; procedure, shortened: as §6
Rattus norvegicus [23] = assay: Neurotoxicity in Wistar rat at 30 mg/kg, po after 2 hrs; assay type: toxicity, organism-based; design: dose 30 mg/kg, route oral; conditions: in vivo; procedure, shortened: as §6
Rattus norvegicus [24] = assay: Increase in GABA level in Wistar rat midbrain assessed per mg of tissue at 100 mg/kg, ip after 2 hrs; assay type: functional; conditions: route intraperitoneal
Procedure, shortened: (§7)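 Rats given 100 mg/kg ip and killed by decapitation 2 h later. Midbrain, medulla oblongata and cerebellum are placed separately in ice-cold 80% ethanol and processed for GABA, expressed per 100 mg tissue. Reference drug clobazam is given at 30 mg/kg ip. Values are mean ± SEM of six rats.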

Rattus norvegicus [25] = assay: Increase in GABA level in Wistar rat medulla oblangata assessed per mg of tissue at 100 mg/kg, ip after 2 hrs; assay type: functional, Medulla oblongata; conditions: route intraperitoneal; procedure, shortened: as §7
Rattus norvegicus [26] = assay: Increase in GABA level in Wistar rat cerebellum assessed per mg of tissue at 100 mg/kg, ip after 2 hrs; assay type: functional; conditions: route intraperitoneal; procedure, shortened: as §7

Compound | Activity (Mus musculus [1]) | Activity (Mus musculus [2]) | MED (Rattus norvegicus [3]) | MED (Rattus norvegicus [4]) | MED (Mus musculus [5]) | MED (Mus musculus [6]) | minimal effective dose (Mus musculus [7]) | minimal effective dose (Mus musculus [8]) | minimal effective dose (Mus musculus [10]) | MED (Mus musculus [11]) | Activity (Mus musculus [12]) | Activity (Mus musculus [13]) | MED (Mus musculus [14]) | other results
CN(C)c1ccc(/C=N\NC(=O)Nc2nnc(COc3ccc4ccccc4c3)o2)cc1 | 300 mg/kg | Non-toxic | inactive | inactive | inactive | inactive | 300 mg/kg | 100 mg/kg |  |  |  |  |  | 
C/C(=N/NC(=O)Nc1nnc(COc2ccc3ccccc3c2)o1)c1ccc(N)cc1 |  | Non-toxic |  | inactive |  | inactive | 300 mg/kg |  | 300 mg/kg | inactive | Non-toxic |  |  | minimal effective dose (Rattus norvegicus [9]): 300 mg/kg
COc1cc(/C=N\NC(=O)Nc2nnc(COc3ccc4ccccc4c3)o2)ccc1O |  |  |  | inactive | inactive | inactive |  |  |  | inactive | Non-toxic | 300 mg/kg | inactive | minimal effective dose (Rattus norvegicus [9]): 300 mg/kg
C/C(=N/NC(=O)Nc1nnc(COc2ccc3ccccc3c2)o1)c1ccc(Cl)cc1 |  | Non-toxic | inactive | inactive |  | inactive |  |  | 300 mg/kg | inactive | Non-toxic |  | inactive | 
O=C1NC(=O)C(c2ccccc2)(c2ccccc2)N1 [PHENYTOIN] | 100 mg/kg |  |  | inactive | inactive | inactive | 30 mg/kg | 30 mg/kg |  |  |  | 100 mg/kg |  | minimal effective dose (Rattus norvegicus [9]): 100 mg/kg
CCC1(C)CC(=O)NC1=O (configuration not stated) [ETHOSUXIMIDE] |  | Non-toxic | inactive |  |  |  |  |  | 300 mg/kg | inactive | Non-toxic |  | inactive | minimal effective dose (Rattus norvegicus [15]): 300 mg/kg; minimal effective dose (Mus musculus [16]): 100 mg/kg
O=C(N/N=C(/c1ccccc1)c1ccc(O)cc1)Nc1nnc(COc2ccc3ccccc3c2)o1 |  | Non-toxic |  | inactive |  | inactive | 300 mg/kg | 100 mg/kg | 300 mg/kg |  | Non-toxic |  |  | minimal effective dose (Rattus norvegicus [9]): 300 mg/kg; Activity (Rattus norvegicus [17]): inactive; Activity (Rattus norvegicus [18]): inactive; Activity (Rattus norvegicus [19]): inactive; Activity (Rattus norvegicus [20]): Non-toxic; Activity (Rattus norvegicus [21]): Non-toxic; Activity (Rattus norvegicus [22]): Non-toxic; Activity (Rattus norvegicus [23]): Non-toxic; Activity (Rattus norvegicus [24]): 62.25 µg; Activity (Rattus norvegicus [25]): 37.74 µg; Activity (Rattus norvegicus [26]): 31.41 µg
Cc1ccc(/C=N\NC(=O)Nc2nnc(COc3ccc4ccccc4c3)o2)cc1 |  | Non-toxic | inactive | inactive | inactive | inactive | 300 mg/kg |  |  | inactive | Non-toxic |  |  | 
O=C(N/N=C\c1cccc(O)c1)Nc1nnc(COc2ccc3ccccc3c2)o1 | 300 mg/kg | Non-toxic | inactive | inactive |  | inactive | 300 mg/kg |  | 300 mg/kg | inactive |  |  |  | 
O=C(N/N=C\c1ccc(Cl)cc1)Nc1nnc(COc2ccc3ccccc3c2)o1 |  |  | inactive | inactive | inactive | inactive |  |  |  | inactive | Non-toxic | 300 mg/kg | inactive | 
C/C(=N/NC(=O)Nc1nnc(COc2ccc3ccccc3c2)o1)c1ccc(C)cc1 |  |  | inactive | inactive | inactive |  |  |  |  | inactive | Non-toxic | 300 mg/kg | inactive | minimal effective dose (Mus musculus [16]): 300 mg/kg
CCCC(CCC)C(=O)[O-].[Na+] [VALPROATE SODIUM] |  | Non-toxic | inactive |  | inactive |  |  | 300 mg/kg |  |  | Non-toxic |  | inactive | minimal effective dose (Rattus norvegicus [15]): 300 mg/kg; minimal effective dose (Mus musculus [16]): 300 mg/kg
COc1ccc(/C=N\NC(=O)Nc2nnc(COc3ccc4ccccc4c3)o2)cc1 |  | Non-toxic | inactive | inactive |  | inactive |  |  | 300 mg/kg | inactive | Non-toxic |  | inactive | 
O=C(N/N=C\c1ccc([N+](=O)[O-])cc1)Nc1nnc(COc2ccc3ccccc3c2)o1 | 300 mg/kg | Non-toxic |  | inactive | inactive | inactive |  | 300 mg/kg |  |  |  |  | inactive | minimal effective dose (Rattus norvegicus [9]): 300 mg/kg
NC(=O)N1c2ccccc2C=Cc2ccccc21 [CARBAMAZEPINE] | 300 mg/kg |  | inactive | inactive |  |  | 100 mg/kg | 30 mg/kg | 300 mg/kg |  |  | 100 mg/kg |  | minimal effective dose (Mus musculus [16]): 100 mg/kg
COc1ccc(/C(=N\NC(=O)Nc2nnc(COc3ccc4ccccc4c3)o2)c2ccccc2)cc1 | 300 mg/kg | Non-toxic | inactive | inactive | inactive | inactive | 300 mg/kg |  |  | inactive |  |  |  | 
O=C(NN=C(c1ccccc1)c1ccccc1)Nc1nnc(COc2ccc3ccccc3c2)o1 |  |  | inactive | inactive | inactive | inactive | 300 mg/kg |  |  | inactive | Non-toxic | 300 mg/kg |  | 
C/C(=N/NC(=O)Nc1nnc(COc2ccc3ccccc3c2)o1)c1ccc(O)cc1 | 300 mg/kg | Non-toxic | inactive | inactive | inactive | inactive | 300 mg/kg | 100 mg/kg |  |  |  |  |  | 
O=C(N/N=C\c1ccccc1)Nc1nnc(COc2ccc3ccccc3c2)o1 | 300 mg/kg | Non-toxic | inactive | inactive | inactive | inactive | 300 mg/kg |  |  | inactive |  |  |  | 
